Reference: the RNAGym collection of RNA variant scans (doi:10.1126/science.aae0568)
Variants at the floor of the assay were thinned out.

B1: tRNA (parent)
chain: GUUCCGUUGGCGUAAUGGUAACGCGUCUCCCUCCUAAGGAGAAGACUGCGGGUUCGAGUCCCGUACGGAACG

Variants of: B1
Assay: yeast fitness relative to wild type (ratio to wild type); higher = fitter; tRNA-Arg(CCU), competitive growth, 37 C, YPD
How it was run: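 Variants of the tRNA-Arg(CCU) gene were chemically synthesised with a 3% per-site mutation rate across 69 sites and placed at the native genomic locus in Saccharomyces cerevisiae. Six parallel replicates of the pooled strains were competed in YPD at 37°C for 24 hours, and gene amplicons from the start and end populations were read by 100-nucleotide paired-end sequencing. Darwinian fitness relative to wild type was derived from changes in genotype frequencies. Genotypes required ≥ 100 starting reads, and estimates < 0.5 were set to 0.5.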

Variant	yeast fitness
U35A U53C A57C	≤ 0.5
U35C A42G	0.761
C34U A43U A45U	0.534
U35A C55A C66A	≤ 0.5
C34G A43U C49A A69U	0.584
C34U A37U C46A G51A A65U	≤ 0.5
U35C A36C A45C	0.522
U35A G50A A69U	0.621
C34U G52A U54A C66U A69C	≤ 0.5
C34G U35A G63C	≤ 0.5
C34U A65C G67C	≤ 0.5
U35C A36U A40U C55U A57C	0.865
C34G C46A	0.615
C34G C46U	0.616
C34G C46U A57U C60G A65C	≤ 0.5
C34G A43U C49A	0.737
U35A A70U	0.787
U35A A70G	0.588
U35A A70C	0.769
U35C A42C A43G	0.617
C34G A45U G68C	0.578
C34U C49A	0.585
C34U U47A C66U	≤ 0.5
U35A C60G G67U	≤ 0.5

Variant	yeast fitness
C34U A36G C66A	≤ 0.5
U35A C46A C49G G52A C60U A69G	≤ 0.5
C34U C49A G52A	0.59
U35A G56A	0.817
U35A C49G G58A C60A	≤ 0.5
U35C U47A C49U	0.603
U35A U47C C49U C62A A69G	0.718
C34G A45G C60U A69U	≤ 0.5
U35A A40U A42U C55G	≤ 0.5
U35C C55G	0.59
C34G C61A	0.613
U35A A57C U64A G68A	≤ 0.5
U35C A65G C66U	0.675
U35C A42G C55A	≤ 0.5
C34U A45C C60A	≤ 0.5
U35A G63C	0.56
U35C C46U C55G	0.507
U35C A69U	0.949
U35C A69C	0.943
U35A A65U	0.757
U35A A65C	0.781
C34U U35A	≤ 0.5
C34G G38A A57G	0.539
U35C A57C	0.609

Variant	yeast fitness
U35C A57G	0.739
U35A A36G	0.65
C34G C49G A65G	≤ 0.5
C34U A40U	0.632
C34U A40G	0.729
C34G U35G G39A	0.593
U35C C60G C61U	≤ 0.5
U35C A36G G58A G67A	≤ 0.5
C34U G56C	0.51
C34G A45C A57C	0.514
C34U A65C	0.884
C34U A43G U54C	≤ 0.5
C34G C49G C61U A69G	0.567
C34G A43U	0.625
C34G A43C	0.594
U35C A36C A40U C61G A69C A70C	≤ 0.5
C34U	0.707
C34U C66U	0.555
C34U G51A	0.547
C34G A57G C61U	≤ 0.5
C34U U47G G58C	0.518
U35C C60U C66U	≤ 0.5
C34U U64A	0.597
C34G G50C G56C	≤ 0.5

Variant	yeast fitness
U35C A70U	0.812
U35C A70G	0.781
C34G C55A G68A	≤ 0.5
C34G G39C U53G G56A	≤ 0.5
U35A U59A	0.591
U35A U59G	0.62
C34G G38C A70G	≤ 0.5
C34G G38C U47C C62G A69C	≤ 0.5
C34U A40G A43G C62A A69C	≤ 0.5
C34U A45U C66U	0.57
C34U C49U C55U	≤ 0.5
C34G A69C	0.589
C34G A69U	0.631
C34G C61U C66U	0.538
C34U C55U C66U	0.532
U35C A65G	0.945
U35C A65U	0.739
U35C A42C G52C U53C G68U	≤ 0.5
U35A A57C	≤ 0.5
C34U A42C A69C	≤ 0.5
U35C G48C C55U G56A	0.573
C34U A36G A40U	≤ 0.5
C34U G68U A69C	≤ 0.5
C34G G44C G58C G68U	≤ 0.5

Variant	yeast fitness
C34G G39A C49G C61U	≤ 0.5
C34U C46A C62U	0.682
U35A C46A C49G	≤ 0.5
U35C C61A G67C	≤ 0.5
C34U A42G	0.712
C34U A37G A45U C49A	≤ 0.5
C34G G50C	≤ 0.5
C34U A36G A45U U64A	≤ 0.5
C34G G52C C60G	≤ 0.5
C34U A37G C62A	≤ 0.5
C34G G50C C55G	0.59
C34G G38C A69U	0.5
C34G G50A U59A	≤ 0.5
C34U U47A A70U	0.534
C34U G50A	0.67
C34U C61G C66U	0.595
C34G G52A A69C	0.645
U35A A43C C46U	≤ 0.5
U35C A45C C49A	≤ 0.5
C34G G67C	0.604
U35C C49G	0.883
C34U C49U U53C	≤ 0.5
U35C G41A	0.882
C34U G44C A45G U47G	≤ 0.5

Variant	yeast fitness
C34U A69U A70C	0.541
C34G A65U	0.581
C34G A65C	0.65
C34G A65G	0.765
C34G U47C	0.599
U35C C62A A69U	0.551
C34G C66U	0.634
C34G G39A A70C	≤ 0.5
C34U A57G C60A	≤ 0.5
C34G G48A	0.662
U35A A37G A40G A43U A45C	≤ 0.5
C34U A37C G63A	≤ 0.5
C34U A37U A45G	≤ 0.5
C34U G68A	0.774
C34U G67A G68C	0.653
C34G A57G A65G C66U	0.58
C34U U54C A69U	≤ 0.5
U35C G44A C46G G50C U53A	0.583
C34U G41C	0.768
U35A A36G A40U A42U C55G	≤ 0.5
C34U C60G	0.716
U35C A36C A40U C61G	≤ 0.5
C34U C61G A70U	≤ 0.5
C34U C61G A70C	0.528

Variant	yeast fitness
C34U U54C	0.569
C34U U54G	0.612
C34U A36G G41A U47A G58C G63C G67A	≤ 0.5
C34U G41A C49G	0.535
C34U U47C A69U	0.506
U35A A65G C66U	0.675
C34U A45C	0.6
U35C C55A A69U	≤ 0.5
C34G C55G U59C C60U G67U	0.555
U35C A37C	0.817
U35C G51U C61U	0.53
U35C A45G C49G G56A A65C	≤ 0.5
U35A A36G G48A C49U	≤ 0.5
C34G C49A U59G	0.547
U35A C62A C66G	0.66
C34U G58C C61A A69U	≤ 0.5
C34U A43G A69C	0.553
C34G C62U	0.639
C34G C62A	0.64
C34G G50C C55G C60A	0.715
U35A A40U G41C C49A	≤ 0.5
C34G C46U C49U	≤ 0.5
C34U G58C G63A A70C	≤ 0.5
